In the EternaBench riboswitch data:

Test system: MS2 coat protein
Experiment: apparent Kd, MS2 coat protein; higher = weaker binding; RNA-MaP array; FMN 200 µM where present
How it was run: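 The apparent Kd comes from binding curves fitted cluster by cluster, filtered, and summarised as a median. Those curves followed SNAP-549-labelled MS2 coat protein from 0.7 or 1.5 nM, doubling to 3 µM, on Illumina sequencing-chip clusters where stalled E. coli RNA polymerase had transcribed the designs, without and then with constant ligand. The buffer was 100 mM Tris-HCl pH 7.5, 80 mM KCl, 4 mM MgCl2, BSA, DTT, yeast tRNA and Tween-20, and green signal was normalised to red-channel RNA signal and control-cluster median Fmax.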

[1] = designed as: OFF switch for flavin mononucleotide, no ligand
[2] = ligand present: flavin mononucleotide, designed as: OFF switch for flavin mononucleotide
[3] = designed as: ON switch for flavin mononucleotide, no ligand
[4] = ligand present: flavin mononucleotide, designed as: ON switch for flavin mononucleotide

Sequence | apparent Kd [1] | apparent Kd [2] | apparent Kd [3] | apparent Kd [4]
UUAAAUCAUGUAGGAUAUGCAUGGCGAAGCUACGCAGAAGGACAUGAGGAUCACCCAUGUUCUGGCUACCGGAUACGGUGGCAA | 20.6 nM | 83.6 nM |  | 
GCAGUACGCCUGGCAAUUUGCAAGCAGGAUAUCAGGCACCGUGGGACAUGAGGAUCACCCAUGUCUGAGAAGGGCUGGAGUUGC | 10.7 nM | 23.1 nM |  | 
GUUUACGCAUGAGGAUAUGCUCGCAUUUCAAGAGCAGAAGGUAUGUCUUUAGACAUGAGGAUCACCCAUGUAUUUAUCAUUGUA |  |  | 187 nM | 29.9 nM
GCACGAUAUCAGGAUAUGACUAGCCUCGGCUAGUCAGAAGGGAUGACAUGAGGAUCACCCAUGUGAUCACGUGC | 57.2 nM | 77.9 nM |  | 
AUCAGCUCGUCAGGAUAUACGUCACUGCGUCAGCAGUGUGGUAGGAUCACAUGAGGAUCACCCAUGUAGAAGGGACGAGCUGAU | 23.8 nM | 297 nM |  | 
GGGUGGCGUAGAGGAUAUAUGGUACAUGAGGAUCACCCAUGUACAUAUGAUGUUCAUGUUUAUGUAUAGAAGGCUACGUCGCUA |  |  | 10.1 nM | 9.76 nM
AUCAGCUCGUCAGGAUAUACGUCACUGCGGCAGCAGUGUGGUAAGAUCACAUGAGGAUCACCCAUGUAGAAGGGACGAGCUGAU | 13.1 nM | 260 nM |  | 
GAGAUGUGAGGAUAUCUAGACCGCGGCAGAGCUGCGGUCCGAGAGAAGGCACAUGAGGAUCACCCAUGUGAUGA | 57 nM | 207 nM |  | 
GCGAAGAACGAGAAGGCCACUACAUGAGGAUCACCCAUGUCGUGGUGUAUUGGAGGAUAUCGAUCGGCGUCUCAUGAGGACAUA | 5.35 nM | 5.44 nM |  | 
CGAUGACAAAGUCAUCGAUUACGAACAUGAGGAUCACCCAUGUAGGAUAUGCUACUCAAAGAGUAGCAGAAGGACAUGUGUCUU | 35.6 nM | 155 nM |  | 
UGAUCUUGUGUCAGGAUAUGCUGGUCUCCUCUCCAGCAGAAGGGACAUGAGGAUCACCCAUGUUCUCUCUUUUU | 11 nM | 28.6 nM |  | 
AAAAAAAAAAGUCAGGAUAUACAAAUUUUUACAUGAGGAUCACCCAUGUUAAGGAAAAAAAAAAAGUAGAAGGGACAAAAAAAAAA |  |  | 27.3 nM | 17.6 nM
UCGGUGACAGGAUAUACAUGAGGAUCACCCAUGUUAAGAAGAGAAAGGGCAGGAAGAGGUAGAAGGGUCGCUGU | 51.7 nM | 69 nM |  | 
GUGGUACAUGAGGAUCACCCAUGUUAGGAUAUCGCGUGAGGUUUUACUUCCGCGCGCGCGAGAAGGGACGUCUU | 26.8 nM | 22.8 nM |  | 
GGUCCUUCUGUUAGGAUAUGCUAUGGGCUUCCGCAGUAGAAGGAACAUGAGGAUCACCCAUGUCCGAUGCCGUA |  | 121 nM |  | 
GUCUUACAUGAGGAUCACCCAUGUGAGGAUAUCCCGGGCCCGGGCUUGCCCGGGCCCGGGAGAAGGCACAUGUU | 32.2 nM | 99.4 nM |  | 
UGCCGUGUACAGAAGGGCGACAUGAGGAUCACCCAUGUCUCCUUGUUGGUCGUAGGAUAUGUACCGUGGCUCUCUACUGUGGGA | 5.47 nM | 6.75 nM |  | 
AUACUAAAUGAAGGAUAUCUAAGCAUAAACCUGAGAGAAGGUCAUUUUUACAUGAGGAUCACCCAUGUUGUGAUUAAUGGGUAA | 201 nM | 366 nM |  | 
AGGUCGUGAGGAUAUCGUCCCGUGAGCAGUAGUUGCGCGGGUGAGAAGGCACAUGAGGAUCACCCAUGUCAUCC | 24.9 nM | 74.4 nM |  | 
GCAAAGCCUGACAUGAGGAUCACCCAUGUUAGAUUGUUAUGUCAGGAUAUUGUCUAGACACUAGACAAGAAGGGAUGCUUUGCA |  |  | 386 nM | 38.4 nM
UGACGGCACACAGGAUAUAGUGCAGAAAGUGUACUAGAAGGGUGAGCACUCGUCCGGGCACAUGAGGAUCACCCAUGUCGUCGA |  |  | 207 nM | 512 nM
UGCAUGCUAGGAUAUACGAAACAUUAGGGUUCGUCGUAUGAACAUGAGGAUCACCCAUGUAGAAGGAGCGUGCU | 18.4 nM | 34.3 nM |  | 
AAUCUAUUUAUGGGAUUACAAUAUGAGGAUAUCAUUCAUCUAUACAUGAGGAUCACCCAUGUUACUGAGAAGGCAUAUAUAAUA |  |  | 14.1 nM | 9.85 nM
AUUCAGCGGAACUUGACAUCCCUACAUGAGGAUCACCCAUGUCAGGAUAUAUGCUCUCGAGCUGCAUAGAAGGGACAUAGUGGG | 48.2 nM | 67 nM |  | 

Sequence | apparent Kd [1] | apparent Kd [2] | apparent Kd [3] | apparent Kd [4]
GGGCCAUAGUAGAAGGGAUAUACGAAAGGUAUAUCAGGAUAUACAUGAGGAUCACCCAUGUUCUAACAGUGAUAGUCCUCCCUA | 22.4 nM | 69.8 nM |  | 
GUGAGGUCAGGAUAUGCAUGGCGGGACUUGCGUCGUGGCGUGCAGAAGGGACAUGAGGAUCACCCAUGUGGAGG | 225 nM | 302 nM |  | 
AAUUUACAUGAGGAUCACCCAUGUCAGGAUAUGGUUUUAUUUUUUUCUUUUCUUGAUUCCAGAAGGGACAGUUA | 114 nM | 63.9 nM |  | 
ACGCUUUAUGUAGGAUAUUCAGAGAAAGAGAAAGAAGAAGGACAUGAGGAUCACCCAUGUAAGAAGUAGAUAGAGAUGAUACAU | 76.4 nM | 66.1 nM |  | 
CUCAUGUGAGGAUAUGUGAUCAACCUUCUGUAUAGAUGAUGACAGAAGGCACAUGAGGAUCACCCAUGUAGAUC | 68.9 nM | 57.1 nM |  | 
UUUACAUGAGGAUCACCCAUGUAUAGAACGGUUAAUUAAAGUGAGGAUAUACAUAAUUUUAUAUUGUAGAAGGCACUGGGUACA |  |  | 14.3 nM | 17.5 nM
CAGUGCAAUGUAGGAUAUGCUCAGGAUAACUGAGCAGAAGGACAUGAGGAUCACCCAUGUCAAAUGAAAGAUAAUAAAGCACUG | 14.3 nM | 17.8 nM |  | 
UAUUCUUACGAAGGAUAUGGUUACAUGAGGAUCACCCAUGUAUGUAUAUUGAUCUAGUUUUUUAACCAGAAGGUCGUGAGUAUA | 40.4 nM | 54.2 nM |  | 
GACUGCUGAGGAUAUACAUGAGGAUCACCCAUGUGCUUCAGUAUCGAAAGAUACAUUGGUAGAAGGUGGUAGUC | 13.4 nM | 21.4 nM |  | 
GGACCGUGCAGAGUUGGCGGUCGGCAGGAUAUGACAUGAGGAUCACCCAUGUGAACUCCAUUGGGUCAGAAGGGCCACGACACA | 17.6 nM | 78 nM |  | 
CUGAUGUUAGGAUAUCAGGCGCCCGCCACUGGCAGGGCGCAUGAGAAGGGACAUGAGGAUCACCCAUGUAGUAA | 27.5 nM | 46.1 nM |  | 
AGCGGCGCGGGCCACCGCAAAACCAGAAGGACAUGAGGAUCACCCAUGUAACAAAACAGGGCGGUGUAGGAUAUGGCAGACCCG | 14.7 nM | 23.8 nM |  | 
CUGCUCCGUGUAGGAUAUGCAUACAACCAAUAUGCAGAAGGACAUGAGGAUCACCCAUGUAUGUUAUUAUCACGUGAAGCGUCC | 22.6 nM | 42.9 nM |  | 
UGGUACUAGGGAGGAUAUGGGAAGAUACAUGAGGAUCACCCAUGUUUAAGAACGCCGAGAGGCAACUAGAAGGCCCUAGUACCU |  |  | 340 nM | 14.8 nM
GACUGGCAGCUAGGAUAUGGGCGAUCACAUGAGGAUCACCCAUGUCAACAUCAAAACAAGAUUAACCAGAAGGAGCCGCGGGCU |  |  | 17.3 nM | 49.7 nM
CCUAAGGACACAGGAUAUAGCGUGGCGGCUGGACUCCAACGGCGAACGGCGCUAGAAGGGUGACCACAUGAGGAUCACCCAUGU |  |  | 495 nM | 206 nM
UACUCAUGUGAGAAGGGACGUAUCUCCAUGAGGGUAGGGCUAUUAGAGAAGUCAGGAUAUCACAUGAGGAUCACCCAUGUGACG | 6.92 nM | 7.02 nM |  | 
GGACGUCACAUUUACAUGAGGAUCACCCAUGUCUCUUGACAUGAGGAUAUGUAUACGAAUCGUAUACAGAAGGCAUGGACGUCC |  |  | 1100 nM | 153 nM
UAUACUUACGAAGGAUAUGGUUACAUGAGGAUCACCCAUGUAUGUAUGUUGAUCGUGUAUCUUAACCAGAAGGUCGUCACUAUA | 44.9 nM | 56.5 nM |  | 
UUAUUAUGUGUAGGAUAUGCAUAUUAUUAUUAUGCAGAAGGACAUGAGGAUCACCCAUGUAUAUUGUUAUUAUAUAUUAUAUAU | 11.5 nM | 16.7 nM |  | 
GGUAUUCGAGGAUAUCGCAAACGAGACAUGAGGAUCACCCAUGUCCCUCAUGCUUGUCGGCGAGAAGGCGACAAGC | 14.8 nM | 17.7 nM |  | 
AAUAACAGAGGAUAUACUAUUUUAUGUGUUUAUUGUUUUAAACAUGAGGAUCACCCAUGUAGAAGGCUGAUUAA | 69.7 nM | 105 nM |  | 
CUCAGACAUGAGGAUCACCCAUGUGAGGAUAUGAUGCGAUCGUCGAAAGACGAUAGCAUCAGAAGGCACAAAUG | 78.4 nM | 305 nM |  | 
GCUAUCGAUGUAGGAUAUGCUAGGGAAACCCUGGCAGAAGGACAUGAGGAUCACCCAUGUCAAUGGAUGGAGAGAAGAGAUGGC | 25.6 nM | 74.3 nM |  | 
